Hits are enriched below; roughly 9.2% of the tested compounds scored in any of these assays.
HCT116 PTEN-null: suppresses growth of cells with PTEN deletion | HCT116 PTEN-null viability, CellTiter-Glo, 60 h; stronger effect = lower value | viability, % at 10 µM | actives 1.2% (n = 140,000) | AID 827;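 active = viability at or below a set limit, 4 SD under the median of all tested compounds, cut at about 3.7% in these data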;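 note: PTEN knockout HCT116 line with beta catenin targeted HCT116 as companion control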
Dynein transport: dynein cargo transport inhibition; 3617.4 mouse cells, GR-EGFP nuclear translocation imaging; test concentration mostly 20 µM; stimulated with dexamethasone, 1 µM; stronger effect = lower value; z-score, hits read low; actives 0.47% (n = 220,000); AID 1381;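 active = plate z-score of nuclear minus cytoplasmic receptor signal below a set negative limit, without overly bright fluorescence or cell loss, cut at about -3.5 in these data, passing the limit was not always enough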;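 note: z-score of nuclear minus cytoplasmic ring GR-EGFP intensity difference per well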
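Buffer or medium: tet-free, stripped-serum medium; Also added: dexamethasone, 1.0 µM final; Technique: high-content fluorescence imaging after fixation; Times: 48 h induction, 1 h compound, 30 min dex at 37 °C; Read-out: per-cell GR-EGFP intensity, nucleus versus surrounding cytoplasmic ring, well-averaged.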
Autophagy HCS: alters autophagy in cells. MEF GFP-LC3 puncta imaging; test concentration mostly 10 µM. calls only at 10 µM (by protocol). actives 0.98% (n = 190,000);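 active = percentage of spot-positive cells more than 3 SD above its plate mean, without a fluorescence outlier flag or 80% toxicity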;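 note: spot-positive cell cutoff set from DMSO-treated cells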
L major viab: Leishmania major promastigote growth inhibition. Leishmania major promastigotes, resazurin fluorescence viability. inhibition, % at 10 µM. actives 9% (n = 200,000). AID 1063; in the data active = inhibition above about 50%;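 note: promastigotes grown with compound for 44 hours at 28 °C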
bCat KO growth: beta-catenin-lacking colon tumor cell growth suppression; AID 818; viability, % at 10 µM; actives 1.5% (n = 140,000); HCT116 beta-catenin knockout viability, CellTiter-Glo, 60 h; stronger effect = lower value;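 active = viability at or under a set limit, the compound median less 4 SD, cut at about 6% in these data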;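 note: 0% = Hyamine 1622 control at 20 µM and 100% = untreated cell control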
Active calls of the source: *; i = inactive; · = no result shown; + = active, no number.

SMILES | HCT116 PTEN-null | Dynein transport | Autophagy HCS | L major viab | bCat KO growth
CCCn1c(N2CCN(CC(=O)Nc3ccc4c(c3)OCCO4)CC2)nc2ccccc21 | 91 | 0.57 | i | 79* | 90
O=C(Nc1ccc(Cl)c(Cl)c1)Nc1ccc(N2CCCC2)c(S(=O)(=O)Nc2ccccc2Cl)c1 | 1.4* | 0.27 | i | 99* | 1.6*
O=c1c2c(-c3ccccc3)csc2ncn1/N=C/c1c2ccccc2cc2ccccc12 | 71 | -0.77 | i | 100* | 73
CN(C)CCCN(Cc1ccccc1)C(=S)Nc1ccc(F)c(Cl)c1 | · | 0.66 | i | 31 | ·
O=C(C1=C[C@H](c2ccc(C(F)(F)F)cc2)C[C@H](OCCCCO)O1)N1CCN(Cc2ccc3c(c2)OCO3)CC1 | · | 0.13 | i | 95* | ·
CCN(CC)S(=O)(=O)c1ccc(Oc2ccccc2)cc1 | 78 | -1 | i | 99* | 76
CC(C)CC(NC(=O)c1ccc(Cl)cc1)C(=O)O (stereo not given) | 109 | -0.16 | i | 84* | 101
Oc1ccc(Nc2nc3ccccc3nc2Nc2ccc(O)cc2)cc1 | 1.6* | -3.4 | + | 92* | 1.8*
CN(C)S(=O)(=O)c1cccc(NC(=O)CCSc2ccc(Cl)cc2)c1 | 58 | -0.11 | i | 5 | 62
O=C(COc1ncnc2ccccc12)Nc1ccc(Cl)c([N+](=O)[O-])c1 | 89 | -0.25 | i | 72* | 89
CCOC(=O)c1c(/N=C/N(C)C)sc(C(=O)OC)c1C | 110 | -0.5 | i | -2 | 92
COc1ccc(-c2cnc3n2CCCCC3)cc1 | · | -0.18 | · | · | ·
Clc1nssc1=Nc1ccc(Br)cc1 | · | -0.82 | i | -10 | ·
CCCCN1C(=O)NC(NC(=O)c2ccco2)(C(F)(F)F)C1=O (stereo not given) | 87 | 1.4 | i | -2 | 86
CCCCn1c(NCCO)nc2ccccc21 | 90 | -1.3 | · | -4 | 88
CC1CCN(c2cc(N3CCC(C)CC3)c([N+](=O)[O-])cc2/C=C(\C#N)c2nn(-c3ccccc3)c(N)c2C#N)CC1 | 93 | -0.32 | i | -4 | 88
CC(NCC(O)COCc1ccc(Cl)cc1)c1ccccc1 (stereo not given) | · | 0.48 | i | 48 | ·
CCOC(=O)Cn1nc(C)n(-c2ccc(C(C)C)cc2)c1=O | 97 | -0.99 | i | 6 | 92
COc1ccc2[nH]c(=O)c(CN(C(C)=O)C3CCCCC3)cc2c1 | 106 | -0.75 | i | -1 | 100
COCCCNCCOCCOc1c(OC)cccc1OC | 91 | -0.37 | i | 83* | 83
COc1ccc(CCn2c(-c3ccco3)nc3nc4ccccc4nc32)cc1 | 70 | -0.92 | i | 18 | 70
Cc1ccc(N(CCC(=O)Nc2nnc(C3CC3)s2)S(=O)(=O)c2ccccc2)cc1 | 97 | 0.85 | i | 53* | 105
CN1CCN(C(=S)c2ccc(-c3cccc(Cl)c3Cl)o2)CC1 | 79 | 0.23 | i | 95* | 79
CC(Cc1cccs1)NC(=S)Nc1ccc(Cl)c(Cl)c1 (stereo not given) | 76 | -0.8 | i | 71* | 88
C/C(=N\NC(=O)c1cc(C)oc1C)c1ccc(N2CCOCC2)cc1 | · | -0.0086 | i | -5 | ·
SMILES | HCT116 PTEN-null | Dynein transport | Autophagy HCS | L major viab | bCat KO growth
CCN(CC)CCN1CCn2c3c(c4cc(C)ccc42)CCCC31 (stereo not given) | 27 | 0.82 | i | 100* | 47
CN(C)CCNC(=O)COc1cccc(Cl)c1 | 88 | -1 | i | -5 | 90
CC1(C)Cc2c(ccc3ccccc23)C(=O)N1 | 61 | -0.56 | i | 39 | 81
CCOc1cc(NC(=O)CC(C)C)c(OCC)cc1NC(=O)CCn1nnc2ccccc21 | 89 | 0.35 | i | 0 | 90
CCOC(=O)CC(NC(=O)C(CC)c1ccccc1)c1ccccc1Cl (stereo not given) | 83 | 1.2 | i | 95* | 74
Cc1sc(NC(=O)c2ccco2)c(C(c2ccc(F)cc2)N2CCN(C)CC2)c1C (stereo not given) | · | 0.0043 | i | 51* | ·
CC1(C)CC(=O)C/C(=N\NC(=O)C2C3CCCCC32)C1 (stereo not given) | · | -0.86 | i | -5 | ·
O=C(NCc1cc(C(F)(F)F)cc(C(F)(F)F)c1)C1CC(c2ccccc2[N+](=O)[O-])=NO1 (stereo not given) | 79 | 0.24 | i | 88* | 86
Cc1ccc(S(=O)(=O)N2CC(O)CC2C(=O)OCC(=O)c2ccccc2Cl)cc1C (stereo not given) | 98 | 0.2 | i | 43 | 95
COc1cccc(NC(=O)c2c(C)cc(C)cc2CC(C)(C)C(=O)O)c1 | · | -0.95 | · | · | ·
CCCCn1c(NC(=S)Nc2ccccc2)nc2ccccc21 | 30 | -0.29 | i | 80* | 41
Cc1ccc2nc(-c3ccc(NS(=O)(=O)c4ccc(F)cc4)cc3)sc2c1 | 79 | -0.79 | i | 65* | 78
O=C(NNc1cc(N2CCOCC2)nc(N2CCOCC2)n1)c1ccc(Cl)c(Cl)c1 | 88 | -0.75 | i | 18 | 85
COc1ccc(CNCCC(c2ccccc2)c2ccc3c(c2)OCO3)cc1 (stereo not given) | 22 | -0.45 | i | 100* | 10
CCNC(=S)NNC(=O)c1ccccc1Cl | 95 | 0.41 | i | 51* | 96
FC(F)(F)c1ccc(N2CCOCC2)c(Nc2nc3ccccc3n3cnnc23)c1 | 0.4* | 0.2 | i | 46 | 0.8*
COc1ccc2c(c1OC)C(=O)OC2Nc1nc(-c2ccc(-c3ccccc3)cc2)cs1 (stereo not given) | 92 | -0.11 | i | 52* | 87
CCOC(=O)c1c(NC(C)=O)sc2c1C1CCN2CC1 | · | 2 | i | 0 | ·
C=CCN(CC=C)S(=O)(=O)c1ccc(C(=O)Nc2nnc(COC)o2)cc1 | · | 1.1 | + | 6 | ·
CN1C(=O)C2(Oc3ccccc3C3CC(c4ccccc4)=NN32)c2ccccc21 (stereo not given) | 57 | -0.34 | i | 21 | 62
COc1ccc(Cl)cc1C(=O)Nn1c(-c2cccs2)nc2ccccc2c1=O | 59 | -0.17 | i | 61* | 64
Cc1ccsc1CN1CCC(C(=O)NCc2ccccc2Cl)CC1 | 96 | 1.7 | i | 92* | 86
Clc1cccc(NCc2ccccc2)n1 | · | 0.6 | i | -4 | ·
CCOC(=O)C1CCN(c2ccc([N+](=O)[O-])cc2)CC1 | · | 0.13 | i | -6 | ·
CCC(=O)NC(c1ccc(N(C)C)cc1)c1c(O)ccc2ccccc12 (stereo not given) | · | 0.27 | i | 100* | ·
SMILES | HCT116 PTEN-null | Dynein transport | Autophagy HCS | L major viab | bCat KO growth
O=C(c1ccccc1)c1cn[nH]c1-c1ccccc1O | 80 | 2.8 | i | -1 | 76
O=C(Nc1ccccc1N1CCN(c2ccc(F)cc2)CC1)C12CC3CC(CC(C3)C1)C2 | 72 | -0.28 | i | 100* | 64
FC(F)(F)c1cccc(Cc2noc(CN3CCCC(OCc4ccccn4)C3)n2)c1 (stereo not given) | · | -0.23 | i | -11 | ·
CCN1CCN(CCCOc2ccccc2-c2ccccc2)CC1 | · | 0.79 | i | 65* | ·
CCCCSc1cc(=O)[nH]c(N)n1 | · | -1.3 | · | · | ·
COc1ccc(NC(=O)CSc2nc(-c3ccc(C)cc3)cc(C(F)(F)F)c2C#N)cc1 | 69 | 0.62 | i | -6 | 75
CC1CCN(C(=O)c2cc(N3C(=O)C4C5CCC(C5)C4C3=O)ccc2Cl)CC1 (stereo not given) | · | -1.6 | i | -5 | ·
CCOC(=O)CNC(=S)N(CCCN1CCCCCC1)Cc1cccs1 | · | 1.3 | i | 73* | ·
O=C(COc1ccccc1)N/N=C/c1ccc([N+](=O)[O-])o1 | 1.0* | -0.83 | i | 100* | 1.3*
